Bioassay records from PubChem.
Compounds with a hit are over-represented: about 1.6% of the library has one in this group of screens.
dFosB act-1 = activators of delta FosB homodimer, primary screen, biochemical, fluorescence polarization, TAMRA-CDK5 oligo, single point; AID 493131, 2011; purified delta FosB; percent of positive-control signal above neutral wells; 340,000 tested, 0.99% active; activation, % at 25 µM; Protein FosB (Mus musculus), P13346;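 active = mean activation above about 17%, with every replicate also reaching it, limit read from the data, passing the limit was not always enough; inconclusive = only one of the two conditions met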
Target sequence (P13346 whole entry, looked up): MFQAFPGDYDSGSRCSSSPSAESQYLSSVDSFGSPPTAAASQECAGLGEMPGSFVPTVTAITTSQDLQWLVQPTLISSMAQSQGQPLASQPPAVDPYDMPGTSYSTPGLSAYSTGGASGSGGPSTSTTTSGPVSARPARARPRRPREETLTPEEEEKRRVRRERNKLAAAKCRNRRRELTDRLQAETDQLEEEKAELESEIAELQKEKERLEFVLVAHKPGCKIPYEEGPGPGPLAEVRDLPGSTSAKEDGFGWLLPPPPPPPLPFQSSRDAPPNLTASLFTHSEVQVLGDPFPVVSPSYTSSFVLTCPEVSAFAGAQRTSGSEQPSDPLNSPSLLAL
PvdQ acylase = P. aeruginosa PvdQ acylase inhibitors, primary screen, biochemical, fluorescence, plate reader and imaging, single point; PvdQ acylase [Pseudomonas aeruginosa LESB58]; purified PvdQ acylase; inhibition, % at 10 µM; 340,000 tested, 0.063% active; AID 488965, 2010; in the data active = inhibition above about 30%, passing the limit was not always enough; inconclusive = no clear call, values can overlap the other calls;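 also: 0% = vehicle neutral wells and 100% = reference inhibitor wells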
SR-BI uptake up = activators of SR-BI mediated DiI-HDL uptake, primary screen, ldlA[mSR-BI] CHO cells, DiI fluorescence; 3 h; 100 = double the neutral-control signal; activation, % at 12.5 µM; 320,000 tested, 0.096% active; AID 504775, 2011;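 active = mean replicate activation of at least 60% and every replicate at or above 60%; inconclusive = mean or all-replicate condition met, but not both; inactive = mean below 60% and not all replicates reaching 60%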;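 also: 0% = median plate neutral-control signal and 100% = twice that signal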
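Material: SR-BI-overexpressing, LDLR-lacking CHO cells; schedule: compound exposure 3 h, 37 °C; reagent: DiI-labelled HDL at 10 µg/mL final; technique: bottom-read fluorescence, 550/595 nm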
S100A4 inh HTS = inhibitors of S100A4-myosin IIA peptide binding, primary screen, biochemical, fluorescence polarization, TAMRA-MyoIIA peptide; Protein S100-A4 (Homo sapiens), P26447; inhibition, % at 10.7 µM; 360,000 tested, 0.14% active; AID 652163, 2013;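 active = mean inhibition of at least 70% across replicates, with every replicate also reaching that level; inconclusive = mean inhibition reaches 70% but some replicates fall short; inactive = mean inhibition below 70%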
Target sequence (P26447 whole entry, looked up): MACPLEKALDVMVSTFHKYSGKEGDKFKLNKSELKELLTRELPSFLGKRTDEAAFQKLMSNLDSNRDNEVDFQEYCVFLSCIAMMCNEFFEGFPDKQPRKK
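Material: S100A4 monomer protein | Medium: HEPES pH 7.2 with CaCl2, KCl, NaCl, DTT, Triton | Reagent: Labelled myosin peptide probe, 5 nM | Doses: One dose per compound | Times: 5 min incubation before reading | Benchmarks: Neutral control DMSO, positive control TFP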
RAD54 inh = inhibitors of human RAD54 branch migration, primary screen, biochemical, fluorescence, single point; DNA repair and recombination protein RAD54-like (Homo sapiens), Q92698; RAD54 Holliday junction branch migration, FAM/BHQ fluorescence; inhibition, % at 10.4 µM; 360,000 tested, 0.14% active; AID 602329, 2012;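 active = mean normalized replicate activity at least 40 and at least half of replicates scoring 40 or more; inconclusive = only one of the two criteria met; inactive = mean below 40 and under half of replicates reaching 40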;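 also: 0% = median of neutral control wells and 100% = median of positive control wells; inhibitors cause a drop in the FAM fluorescence signal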
SR-BI DiI inh = inhibitors of SR-BI mediated HDL lipid uptake, primary screen, ldlA[mSR-BI] cells, fluorescence, single point; inhibition, % at 12.5 µM; 320,000 tested, 0.96% active; AID 488896, 2010; ldlA[mSR-BI] CHO cells, DiI-HDL uptake fluorescence, 3 h; Scavenger receptor class B member 1 (Mus musculus), Q61009;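 active = mean replicate inhibition of at least 70% and a set share of replicates each scoring 70 or more; inconclusive = meets just one of the two criteria; inactive = fails both criteria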;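 also: 0% = median of neutral control wells and 100% = median of positive control wells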
dFosB act-2 = activators of mouse delta FosB DNA binding, confirmation, biochemical, fluorescence polarization, TAMRA-CDK5 oligo, cherry-picked samples; shares compounds with dFosB act-1; purified delta FosB; normalised: neutral wells 0, positive control 100; activation, % at 24.9 µM; 2,400 tested, under 10 active; AID 588690, 2011;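 active = highest replicate activation at or above 34% and every replicate reaching that threshold; inconclusive = meets only one of the two criteria; inactive = meets neither criterion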;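 also: higher polarization means more probe DNA bound by delta FosB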
Starred values were filed as active, the others as inactive; ? = inconclusive; nt = no result shown.

SMILES	dFosB act-1	PvdQ acylase	SR-BI uptake up	S100A4 inh HTS	RAD54 inh	SR-BI DiI inh	dFosB act-2
Cc1cccc(CSc2nc3ccncc3n2CC(=O)Nc2cc(C)cc(C)c2)c1	32.9*	-6.8	-6.2	6.2	2.9	6.2	-1.2
CS(=O)(=O)N1[C@@H](C#N)[C@H](c2ccc(C#Cc3cccc(F)c3)cc2)[C@@H]1CO	nt	nt	nt	10.4	-13.7	nt	nt
CCOc1ccc(CCN2C(=S)N([C@@H](Cc3ccc(O)cc3)CN3CCCC3CN3C(=S)NC[C@@H]3Cc3ccc(O)cc3)C[C@@H]2CC(C)C)cc1 (stereo partly specified)	87.8*	-13.5	30.9	3.6	2.5	-30.9	3.2
CCCc1cc(=O)[nH]c(SCC(=O)Nc2ccc(C)cc2)n1	3.7	-6.6	-3.0	-0.2	nt	3.0	nt
NC(=O)Cn1cc(/C=N/NC(=O)c2ccc(Cn3cc(Cl)cn3)o2)c(-c2ccccc2)n1	36.3*	-5.0	25.2	-41.1	-1.6	-25.2	5.8
COc1ccc2oc(=N)c(C(=O)Nc3ccccc3)cc2c1	-12.0	-3.7	-60.2	nt	0.2	60.2	nt
COC(=O)Nc1ccc(S(=O)(=O)NNC(=O)c2c(O)c3ccccc3[nH]c2=O)cc1	23.6*	13.6	15.1	-0.9	5.5	-15.1	-1.3
COc1cccc(-c2cnc3c(c2)C(=O)N([C@H](C)CO)C[C@H](C)[C@H](CN(C)C(=O)NC2CCCC2)O3)c1	nt	nt	nt	-15.2	1.0	nt	nt
O=C(CCCCC(=O)NN=Cc1ccc(Cl)cc1)NN=Cc1ccc(Cl)cc1	25.4*	1.3	-55.1	-5.3	nt	55.1	1.4
CO[C@@H]1CN(C)C(=O)c2ccc(NS(=O)(=O)c3cccc(Cl)c3)cc2OC[C@H](C)NC[C@@H]1C	nt	nt	nt	2.0	-1.6	nt	nt
CCN(CC)CCN1C(=O)c2cccc3cc(N)cc(c23)C1=O	24.1*	14.6	-14.3	9.7	?	14.3	-4.3
CCNC(=O)C[C@H]1C=C[C@@H](NS(=O)(=O)c2ccc(F)cc2)[C@H](CO)O1	nt	nt	nt	3.7	4.8	nt	nt
CN(CC(=O)Nc1ccc(Cl)cc1)C(=O)CCc1nc2sc3c(c2c(=O)[nH]1)CCCC3	28.5*	4.9	-27.8	0.4	-5.3	27.8	0.7
CCCc1cn(CC[C@@H]2CC[C@@H](NC(=O)Nc3ccc4c(c3)OCO4)[C@@H](CO)O2)nn1	nt	nt	nt	-3.9	-0.1	nt	nt
CC(C)Sc1nc2c(cnn2-c2ccccc2)c(=O)[nH]1	11.1	-2.0	4.3	-3.8	0.1	-4.3	nt
COc1cc2[nH]c(=O)n(Cc3ccc(C(=O)NCCCN4CCC(C)CC4)cc3)c(=O)c2cc1OC	27.6*	-2.7	-21.7	nt	34.6	21.7	3.7
Cc1c(C2=CCN(S(=O)(=O)c3ccc(Br)cc3)CC2)c2ccccc2n1C	31.9*	-8.7	21.9	nt	nt	-21.9	-7.6
O=C(NNC1=Nc2ccccc2SC1)c1ccc(Cl)cc1	24.0*	10.5	-10.5	1.0	6.4	10.5	-9.5
COc1cc(C(=O)Nc2cccc(-n3cnnn3)c2)cc(Cl)c1OC	-1.9	-13.8	-65.7	-7.1	1.9	65.7	nt
Cc1ccc(NC(=O)Cn2nnc(-c3ccc4c(c3)OCO4)n2)cc1F	22.7*	-9.6	11.2	3.8	3.5	-11.2	2.1
O=C(NCC[C@@H]1CC[C@@H](NS(=O)(=O)c2ccccc2F)[C@@H](CO)O1)c1ccc(F)cc1	nt	nt	nt	3.5	1.4	nt	nt
Cc1ccc2nc(NC(=O)C3CCN(S(=O)(=O)c4cccnc4)CC3)sc2c1	-10.3	-2.5	-23.2	-7.5	15.3	23.2	nt
CO[C@H]1CN(C)C(=O)c2cc(NC(=O)c3ccccc3)ccc2OC[C@H](C)N(C)C[C@H]1C	nt	nt	nt	1.8	1.9	nt	nt
COc1cccc(-c2nnn(CC(=O)Nc3cc(OC)c(NC(=O)c4ccco4)cc3OC)n2)c1	17.4*	-3.7	-49.2	nt	2.3	49.2	-0.3
O=C(C[C@H]1C=C[C@H](NS(=O)(=O)c2ccccc2)[C@@H](CO)O1)NCc1ccccc1F	nt	nt	nt	-4.0	-1.2	nt	nt
SMILES	dFosB act-1	PvdQ acylase	SR-BI uptake up	S100A4 inh HTS	RAD54 inh	SR-BI DiI inh	dFosB act-2
Cc1ccc(-c2ccccc2[C@@H]2C[C@H]3CN(C)C(=O)[C@]34CCCN24)o1	-0.4	-7.7	7.1	6.3	-6.8	-7.1	nt
C[C@@H]1CN([C@H](C)CO)C(=O)c2c(c3ccccc3n2C)-c2ccccc2CO[C@@H]1CN(C)C(=O)c1ccncc1	nt	nt	nt	41.2	-5.1	nt	nt
O=C(Nc1nc(-c2ccccc2)cs1)c1ccc2c(=O)n3c(nc2c1)CCCCC3	18.4*	-9.3	-18.7	-25.7	nt	18.7	4.8
COc1cc(NC(=O)c2ccco2)c(C(=O)OCC(=O)c2c[nH]c3ccccc23)cc1OC	38.6*	-7.3	-43.3	nt	-4.1	43.3	7.0
O=C1C(Nc2cccc(O)c2)=C(N2CCCCC2)C(=O)c2ccccc21	-4.8	5.9	-47.1	nt	7.4	47.1	nt
CCOC(=O)c1nn(-c2ccc(C)cc2)c(=O)cc1OCC(=O)Nc1cc(C)ccc1OC	0.4	-4.9	-25.4	-2.3	5.8	25.4	nt
O=C(Nc1ccccc1)c1cnc(-c2ccccc2)nc1-c1ccccc1	47.9*	-12.9	-32.4	nt	1.6	32.4	3.1
C[C@@H]1CN([C@H](C)CO)C(=O)c2cc(-c3cccnc3)cnc2O[C@@H]1CN(C)Cc1ccc(-c2ccccc2)cc1	nt	nt	nt	5.1	9.5	nt	nt
CCC(=O)c1cn(CC(=O)Nc2cccc(C)c2C)c2ccccc12	25.3*	16.7	-2.0	0.0	-5.7	2.0	6.9
COc1ccc2cc(C(=O)Nc3ccc(F)cc3)sc(=O)c2c1OC	33.5*	-10.8	-53.7	nt	1.0	53.7	1.3
O=C(Nc1ccc(Cl)cc1)Nc1nc(-c2ccccc2)cs1	29.8*	-11.1	-24.8	2.6	nt	24.8	5.6
COc1ccc(C)cc1NCc1cccc(OC)c1OC	-10.7	-8.5	-4.9	nt	-6.9	4.9	nt
CC(=O)c1sc(NC(=O)c2ccc(F)c(F)c2)nc1C	28.4*	1.1	-11.6	nt	-1.8	11.6	1.3
